The record followed here is ChEMBL document CHEMBL4715736, “Identification of anticancer agents based on the thieno[2,3-b]pyridine and 1H-pyrazole molecular scaffolds” (2016).

What all share (type): functional
What all share (conditions): read-out: Activity

Test [1] deals with HCT-15. In words: Growth inhibition of human HCT-15 cells assessed as cell growth at 10 uM incubated for 48 hrs by sulforhodamine B assay relative to control. In outline: (§1)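 Submitted to the NCI Developmental Therapeutics Program for the NCI60 human tumour cell line panel. First screen at a single 10 µM concentration. Read-out is growth relative to untreated control cells set at 100%.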
(In general: The SRB assay estimates cell density from bound dye.)

Test [2] deals with MCF7. The test is described as follows: Growth inhibition of human MCF7 cells assessed as cell growth at 10 uM incubated for 48 hrs by sulforhodamine B assay relative to control. The method, boiled down: as §1
For test [3], the system named is OVCAR-4. The test is described as follows: Growth inhibition of human OVCAR-4 cells assessed as cell growth at 10 uM incubated for 48 hrs by sulforhodamine B assay relative to control. The method, boiled down:
(§2)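 Run by the NCI Developmental Therapeutics Program as part of its 60-line human tumour panel. Each compound tested at a single 10 µM dose. Growth expressed as % relative to untreated control cells (100%).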

Test [4] relates to NCI-H322M. In words: Growth inhibition of human NCI-H322M cells assessed as cell growth at 10 uM incubated for 48 hrs by sulforhodamine B assay relative to control. In outline: as §1
In test [5] the test system is HCT-116. The test is described as follows: Growth inhibition of human HCT-116 cells assessed as cell growth at 10 uM incubated for 48 hrs by sulforhodamine B assay relative to control. The method, boiled down:
as §1

Test [6] relates to SK-OV-3. The test is described as follows: Growth inhibition of human SK-OV-3 cells assessed as cell growth at 10 uM incubated for 48 hrs by sulforhodamine B assay relative to control. In outline: as §2
Test [7] concerns NCI/ADR-RES. The test is described as follows: Growth inhibition of human NCI/ADR-RES cells assessed as cell growth at 10 uM incubated for 48 hrs by sulforhodamine B assay relative to control. In outline:
as §1

For test [8], the system named is K562. The test is described as follows: Growth inhibition of human K562 cells assessed as cell growth at 10 uM incubated for 48 hrs by sulforhodamine B assay relative to control. In outline: as §1
For test [9], the system named is SR. In words: Growth inhibition of human SR cells assessed as cell growth at 10 uM incubated for 48 hrs by sulforhodamine B assay relative to control. In outline: as §2
Test [10] deals with NCI-H226. In words: Growth inhibition of human NCI-H226 cells assessed as cell growth at 10 uM incubated for 48 hrs by sulforhodamine B assay relative to control. In outline:
as §1

Test [11] concerns BT-549. In words: Growth inhibition of human BT-549 cells assessed as cell growth at 10 uM incubated for 48 hrs by sulforhodamine B assay relative to control. The method, boiled down: (§3)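 NCI Developmental Therapeutics Program NCI60 human tumour cell line panel, one-dose primary screen with every compound at 10 µM. Growth is expressed as % of untreated control cells (100%).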

Test [12] deals with SK-MEL-28. The test is described as follows: Growth inhibition of human SK-MEL-28 cells assessed as cell growth at 10 uM incubated for 48 hrs by sulforhodamine B assay relative to control. The method, boiled down:
as §2

In test [13] the test system is ACHN. The test is described as follows: Growth inhibition of human ACHN cells assessed as cell growth at 10 uM incubated for 48 hrs by sulforhodamine B assay relative to control. In outline: as §3
The test system of test [14] is SW-620. In words: Growth inhibition of human SW-620 cells assessed as cell growth at 10 uM incubated for 48 hrs by sulforhodamine B assay relative to control. The method, boiled down:
as §2

Test [15] concerns NCI-H460. The test is described as follows: Growth inhibition of human NCI-H460 cells assessed as cell growth at 10 uM incubated for 48 hrs by sulforhodamine B assay relative to control. The method, boiled down: as §1
Test [16] deals with SF-268. In words: Growth inhibition of human SF-268 cells assessed as cell growth at 10 uM incubated for 48 hrs by sulforhodamine B assay relative to control. The method, boiled down:
as §2

The test system of test [17] is PC-3. In words: Growth inhibition of human PC-3 cells assessed as cell growth at 10 uM incubated for 48 hrs by sulforhodamine B assay relative to control. In outline: as §2
Test [18] has as its system HT-29. The test is described as follows: Growth inhibition of human HT-29 cells assessed as cell growth at 10 uM incubated for 48 hrs by sulforhodamine B assay relative to control. In outline:
as §1

Test [19] concerns SK-MEL-2. The test is described as follows: Growth inhibition of human SK-MEL-2 cells assessed as cell growth at 10 uM incubated for 48 hrs by sulforhodamine B assay relative to control. The method, boiled down: as §2
For test [20], the system named is Hs-578T. The test is described as follows: Growth inhibition of human Hs-578T cells assessed as cell growth at 10 uM incubated for 48 hrs by sulforhodamine B assay relative to control. In outline: as §1
In test [21] the test system is COLO 205. The test is described as follows: Growth inhibition of human COLO 205 cells assessed as cell growth at 10 uM incubated for 48 hrs by sulforhodamine B assay relative to control. In outline: (§4)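 NCI Developmental Therapeutics Program NCI60 panel. Compounds that were active in the 10 µM one-dose screen went on to dose–response testing. Growth at each concentration is expressed relative to untreated control (100%). GI50 (concentration giving 50% of maximal inhibition of proliferation) and TGI (concentration giving total growth inhibition) were derived from the curves.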

Test [22] deals with NCI-H522. In words: Growth inhibition of human NCI-H522 cells assessed as cell growth at 10 uM incubated for 48 hrs by sulforhodamine B assay relative to control. The method, boiled down:
as §1

Test [23] concerns TK-10. In words: Growth inhibition of human TK-10 cells assessed as cell growth at 10 uM incubated for 48 hrs by sulforhodamine B assay relative to control. The method, boiled down: as §2
For test [24], the system named is SNB-75. The test is described as follows: Growth inhibition of human SNB-75 cells assessed as cell growth at 10 uM incubated for 48 hrs by sulforhodamine B assay relative to control. In outline: as §2
Test [25] concerns CAKI-1. In words: Growth inhibition of human CAKI-1 cells assessed as cell growth at 10 uM incubated for 48 hrs by sulforhodamine B assay relative to control. The method, boiled down:
as §4

Take `CC(=O)c1cccc(NC(=O)c2sc3nc4c(cc3c2N)C(=O)CCC4)c1`: the growth at 10 µM was 93.7% in test [1]; 84.4% in test [2]; 88.1% in test [3]; 111% in test [4]; 108% in test [5]; 102% in test [6]. Also, the growth at 10 µM in [7] was found to be 107%; in test [8] it was 79.8%; in test [9], 91.1%; in test [10], 102%; in test [11], 93.7%; in [12], 92.4%. The growth at 10 µM in [13] worked out at 103%; in test [14] it was 98.4%; in [15], 108%; in test [16], 110%; in test [17], 96.3%; in test [18] it was 96.9%. The growth at 10 µM was found to be 103% in test [19]; 106% in [20]; 100% in test [21]; 87.1% in test [22]; 89.3% in test [23]; 94.2% in test [24].
With `COc1ccc(S(=O)(=O)n2ccc(-c3ccc4c(c3)CCC(C)(C)O4)n2)cc1`, the growth at 10 µM in test [1] worked out at 97.6%; in test [2] it was 73.5%; in test [3] it was 52.3%; in [4], 101%; in test [5], 68.3%; in test [6] it was 90.4%. Besides, the growth at 10 µM was 57.3% in test [7]; 55.6% in test [8]; 71.4% in [10]; 65.5% in test [11]; 98.3% in test [12]; 104% in [13]. In addition, the growth at 10 µM in test [14] is 90.3%; in test [15], 75.4%; in [16], 94.7%; in [25] it was 63.3%; in test [17], 78%; in test [18], 84.5%. The growth at 10 µM in test [19] was 84.4%; in test [20], 97.8%; in test [21], 107%; in test [22] it was 55.6%; in [23], 68.2%; in test [24], 84%.
On to `CC(=O)c1ccc2c(N)c(C(=O)Nc3ccccc3)sc2n1`, for which the growth at 10 µM in test [1] was 96.7%; in test [2], 96.8%; in test [3], 84.2%; in test [4], 114%; in test [5], 108%; in [6], 106%. The growth at 10 µM in test [7] is 103%; in [8], 95%; in test [9] it was 86.5%; in test [10] it was 93.4%; in test [11], 108%; in test [12] it was 108%. Further, the growth at 10 µM in test [13] came out at 102%; in test [14], 99.4%; in [15] it was 101%; in [16] it was 112%; in test [17] it was 97.4%; in test [18], 97.2%. The growth at 10 µM in [19] was determined as 107%; in test [20], 106%; in test [21], 105%; in test [22], 103%; in [23], 108%; in test [24] it was 99.5%.
